ChEMBL document CHEMBL2202986, “Guaianolide sesquiterpene lactones, a source to discover agents that selectively inhibit acute myelogenous leukemia stem and progenitor cells” (J Med Chem, 2012)
Activity calls are given as the source filed them.

Legend:
[1] = Cytotoxicity against human leukemia cells assessed as cell viability at 10 uM after 18 hrs by annexin-V labeling-based flow cytometry
[2] = Induction of apoptosis in CD34+ leukemia stem/progenitor cells assessed as late apoptotic cells at 10 uM using annexin V/propidium iodide by flow cytometry; type: functional, Homo sapiens
In short: (§1)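 Primary AML patient cells were exposed to 10 μM compound for 18 h in IMDM, then stained with CD34-APC/CD38-PECy7. Annexin-V–FITC/PI was added and incubated for 15 min at room temperature before flow cytometry. Quadrants were defined as Q1 necrotic, Q2 late apoptotic, Q3 early apoptotic and Q4 viable.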

[3] = Cytotoxicity against human leukemia stem/progenitor cells assessed as viable CD34+ cells at 10 uM after 18 hrs by annexin-V labeling-based flow cytometry relative to control; type: functional, CD34+ cell
[4] = Reduction in colony forming units of leukemia stem/progenitor cells at 5 uM after 15 to 20 days; type: functional, Homo sapiens
In short: (§2)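 Mononuclear cells from AML patient […] were exposed to drug for 18 h in serum-free IMDM, then plated in triplicate in M3434 methylcellulose. Total colonies (CFC-Mix, CFC-GM, CFC-G, CFC-M, BFU-E) were scored by morphology after 15−20 days.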

[5] = Induction of apoptosis in CD34+ leukemia stem/progenitor cells assessed as necrotic cells at 10 uM using annexin V/propidium iodide by flow cytometry; type: functional, Homo sapiens
In short: as §1

[6] = Cytotoxicity against human leukemia stem/progenitor cells assessed as viable CD34+CD38- cells at 10 uM after 18 hrs by annexin-V labeling-based flow cytometry relative to control; type: functional
Homo sapiens = assay: Antitumor activity against human leukemia stem/progenitor cells xenografted in NOD/SCID mouse assessed as reduction of CD45+CD33+ cells in spleen compound pretreated for 18 hrs before grafting process measured after 8 weeks; type: functional, tissue-based
In short: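 Fresh primary AML patient cells were exposed for 18 h to saline or compound. Equal numbers of surviving cells were then injected iv into NOD/SCID mice. After 8 weeks the mice were sacrificed, and the spleen CD33⁺CD45⁺ human cells were quantified by flow cytometry, with each animal analysed individually.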

[7] = Reduction in colony forming units of leukemia stem/progenitor cells at 10 uM after 15 to 20 days; type: functional, Homo sapiens
In short: as §2

[8] = Induction of apoptosis in CD34+ leukemia stem/progenitor cells assessed as early apoptotic cells at 10 uM using annexin V/propidium iodide by flow cytometry; type: functional, Homo sapiens
In short: as §1

HL-60 = assay: Cytotoxicity against human HL60 cells after 18 hrs by annexin-V labeling-based flow cytometry; type: functional, cell-based; details: HL-60, 18 h
[9] = Induction of apoptosis in CD34+ leukemia stem/progenitor cells assessed as viable cells at 10 uM using annexin V/propidium iodide by flow cytometry; type: functional; details: Homo sapiens; read-out: Activity
In short: as §1

[10] = Cytotoxicity against human leukemia stem/progenitor cells assessed as viable CD34+ cells at 5 uM after 18 hrs by annexin-V labeling-based flow cytometry; type: functional, CD34+ cell
In short: (§3)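 Primary leukemia cells from AML patient blood were treated for 18 h in serum-free IMDM, then stained with CD34-APC and CD38-PECy7 for 30 min. After washing in cold PBS, cells were labelled with Annexin-V–FITC/PI for 15 min at room temperature and read by flow cytometry. Viability of total and CD34⁺ cells was normalized to untreated controls (mean, SD).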

[11] = Cytotoxicity against human HL60/A cells after 18 hrs by annexin-V labeling-based flow cytometry; type: functional, cell-based
[12] = Cytotoxicity against human leukemia stem/progenitor cells assessed as viable CD34+ cells at 10 uM after 18 hrs by annexin-V labeling-based flow cytometry; type: functional, CD34+ cell
[13] = Cytotoxicity against human leukemia stem/progenitor cells assessed as cell viability at 5 uM after 18 hrs by annexin-V labeling-based flow cytometry; type: functional; details: in the assay text read “leukemia cells” for “leukemia stem/progenitor cells”, read-out: Activity
In short: as §3

[14] = Cytotoxicity against human CD34+ hematopioetic stem cells at 5 uM by immunostaining method; type: cell-based
In short: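 Mononuclear cells were Ficoll-isolated from umbilical cord blood of a normal donor, cryopreserved, then rested in serum-free IMDM for 1 h. Cells were treated for 18 h in IMDM, stained with CD34-APC for 30 min, and labelled with Annexin-V–FITC/PI for 15 min at room temperature. Read by flow cytometry, normalized to vehicle, done in triplicate.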

[15] = Drug degradation at pH 7.4 assessed as release of PTL after 3 hrs; type: physicochemical; details: buffer, pH 7.4, 3 h

Compound: C=C1C(=O)O[C@@H]2C3O[C@]3(C)CC/C=C(\C)CC[C@@H]12 (stereo partly specified)
- viability at 10 µM [1]: 8.3%
- Activity [2]: 27.8%
- fold change (FC) [3]: 3.8
- CFU [4]: 2
- Activity [5]: 0.046%
- fold change (FC) [6]: 2.6
- Activity (Homo sapiens): Active
- CFU [7]: 0
- Activity [8]: 60.3%
- IC50 (HL-60): 3.7 µM
- viability at 10 µM [9]: 1.73%
- Activity [10]: 13.2%
- IC50 [11]: 4.1 µM
- Activity [12]: 4.7%
- viability at 5 µM [13]: 18%
- Activity [14]: Non-toxic

Compound: C=C1C(=O)O[C@@H]2[C@@H]3[C@@H](CC[C@@]3(C)O)[C@](C)(OC)CC[C@@H]12
- viability at 10 µM [1]: 75.2%
- IC50 (HL-60): 9.4 µM
- Activity [10]: 95.8%
- IC50 [11]: 11.2 µM
- Activity [12]: 76.3%
- viability at 5 µM [13]: 96.5%

Compound: CC1=C2CC[C@@](C)(O)[C@@H]2[C@H]2OC(=O)[C@@H](CN=[N+]=[N-])[C@@H]2CC1
- viability at 10 µM [1]: 53.1%
- IC50 (HL-60): 6.2 µM
- Activity [10]: 26.3%
- IC50 [11]: 6.7 µM
- Activity [12]: 11.2%
- viability at 5 µM [13]: 64.3%

Compound: C=C1C(=O)O[C@@H]2[C@@H]3[C@@H](CC[C@@]3(C)O)C(=C)CC[C@@H]12
- viability at 10 µM [1]: 30.6%
- IC50 (HL-60): 9.4 µM
- Activity [10]: 53.7%
- IC50 [11]: 9.9 µM
- Activity [12]: 22.6%
- viability at 5 µM [13]: 61.6%

Compound: C=C1C(=O)O[C@H]2[C@H]1CCC(C)=C1CC[C@@](C)(OC)[C@@H]12
- viability at 10 µM [1]: 10.8%
- IC50 (HL-60): 9.9 µM
- Activity [10]: 25.5%
- IC50 [11]: 10.2 µM
- Activity [12]: 2.1%
- viability at 5 µM [13]: 34.1%

Compound: C=C1CC[C@H]2C(=C)C(=O)O[C@@H]2[C@]2(O)[C@@H]1CC[C@@H]2C
- viability at 10 µM [1]: 49.7%
- IC50 (HL-60): 4.5 µM
- Activity [10]: 67.9%
- IC50 [11]: 6.4 µM
- Activity [12]: 44.5%
- viability at 5 µM [13]: 70.7%

Compound: C[C@@H]1CC[C@H]2[C@@H](C)C(=O)O[C@@H]3O[C@@]4(C)CC[C@@H]1[C@]32OO4 [ARTEMISININ]
- IC50 (HL-60): > 50 µM
- IC50 [11]: > 50 µM

Compound: CC1=C2CC[C@@](C)(O)[C@@H]2[C@H]2OC(=O)[C@@H](C)[C@@H]2CC1
- viability at 10 µM [1]: 70.8%
- IC50 (HL-60): > 50 µM
- Activity [10]: 83.1%
- IC50 [11]: > 50 µM
- Activity [12]: 74.4%
- viability at 5 µM [13]: 85%

Compound: C/C1=C\CC[C@@]2(C)O[C@@H]2[C@H]2OC(=O)[C@@H](Cn3cc(CO)nn3)[C@@H]2CC1
- Drug degradation [15]: Not Active
- IC50 (HL-60): > 50 µM
- IC50 [11]: > 100 µM

Compound: C=C1CC[C@H]2C(=C)CC[C@H]3C(=C)C(=O)O[C@@H]3[C@@H]12 [DEHYDROCOSTUSLACTONE]
- viability at 10 µM [1]: 6.4%
- IC50 (HL-60): 5.3 µM
- Activity [10]: 2.9%
- IC50 [11]: 3.7 µM
- Activity [12]: 3.8%
- viability at 5 µM [13]: 6.1%

Compound: C/C1=C\CC[C@@]2(C)O[C@@H]2[C@H]2OC(=O)[C@@H](CN=[N+]=[N-])[C@@H]2CC1
- viability at 10 µM [1]: 22.8%
- Drug degradation [15]: Active
- IC50 (HL-60): 4.3 µM
- Activity [10]: 28.4%
- IC50 [11]: 5.9 µM
- Activity [12]: 17.5%
- viability at 5 µM [13]: 31.5%

Compound: C=C1C(=O)O[C@@H]2[C@@H]3[C@@H](CC[C@@]3(C)O)[C@](C)(O)CC[C@@H]12
- viability at 10 µM [1]: 89.9%
- IC50 (HL-60): 21.9 µM
- Activity [10]: 84.9%
- IC50 [11]: 17.9 µM
- Activity [12]: 84.8%
- viability at 5 µM [13]: 88.5%
